Bioassay records (PubChem BioAssay)
PAFAH2 inh – PAFAH2 (human) inhibition. Q99487. actives 0.99% (n = 340,000). inhibition, % at 3.39 µM. recombinant PAFAH2, FP-rhodamine activity probe, fluorescence polarization;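 active = inhibition above the mean over all tested compounds plus 3 SD, cut at about 30% in these data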;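 also: inhibitors block probe labeling of enzyme so polarization drops; 0% = enzyme with DMSO and 100% = wells lacking PAFAH2 protein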
pPAFAH FP inh – pPAFAH (human) enzyme inhibition; Q13093; recombinant pPAFAH, FP-rhodamine probe fluorescence polarization; inhibition, % at 3.39 µM; AID 463082; actives 1.5% (n = 330,000);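 active = inhibition above the mean inhibition across the screen plus 3 SD, cut at about 25% in these data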;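 also: inhibitors block binding of the rhodamine activity-based probe so polarization drops; 0% = enzyme with DMSO and 100% = wells lacking pPAFAH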
Apaf-1 inh – inhibitors of human Apaf-1 apoptosome; O14727; reconstituted apoptosome caspase-3 activity, DEVD-Rh110 fluorescence; inhibition, % at 20 µM; actives 0.71% (n = 330,000); AID 489030; active = inhibition of at least 40% at 20 µM;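 also: plate controls were DMSO wells for no effect and DEVD-CHO caspase inhibitor wells for full effect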
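Material: biochemical Apaf-1 apoptosome reconstitution. Medium: Hepes buffer, pH 7.5. Also added: cytochrome c activation, bis-DEVD rhodamine 110 substrate. Timing: 30 min compound preincubation, 50 min activation, room temperature. Measured by: rhodamine 110 fluorescence at Ex 480/Em 540 nm.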
PAFAH1B3 FP inh – blocks human PAF acetylhydrolase 1B catalytic subunit 3. recombinant PAFAH1B3, FP-rhodamine probe, fluorescence polarization. inhibition, % at 3.39 µM. actives 0.28% (n = 340,000). AID 492972;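 active = inhibition above the screen-wide average of all tested compounds plus 3 SD, cut at about 25% in these data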;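 also: 0% = enzyme with DMSO only and 100% = wells lacking PAFAH1B3 protein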
PAFAH1B2 inh – PAFAH1B2 (human) inhibition | recombinant PAFAH1B2, FP-rhodamine activity probe, fluorescence polarization | P68402 | inhibition, % at 3.39 µM | actives 1.2% (n = 340,000);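 active = inhibition above the mean of all tested compounds plus 3 SD, cut at about 24% in these data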;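 also: 0% = enzyme with DMSO and 100% = wells lacking PAFAH1B2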
Target sequence (P68402 whole entry, looked up): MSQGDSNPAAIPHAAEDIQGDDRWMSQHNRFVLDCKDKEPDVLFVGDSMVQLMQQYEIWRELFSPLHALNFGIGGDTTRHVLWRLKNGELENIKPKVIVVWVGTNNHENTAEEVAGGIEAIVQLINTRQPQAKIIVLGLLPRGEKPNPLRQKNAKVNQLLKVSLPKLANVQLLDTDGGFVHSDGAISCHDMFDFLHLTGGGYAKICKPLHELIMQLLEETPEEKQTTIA
Numbers without * were called inactive; . = not tested or not shown. In the library only some 3.1% were active in any assay of this set; here they are far more common.

SMILES	PAFAH2 inh	pPAFAH FP inh	Apaf-1 inh	PAFAH1B3 FP inh	PAFAH1B2 inh
COc1ccc(OC)c(CCNC(=O)c2ccc(CS(=O)(=O)c3ccc(Br)cc3)o2)c1	7	3	7	7	27*
Cc1cc(C(=O)CCC(=O)N(C)CC(=O)Nc2ccc(OC(F)(F)F)cc2)c(C)s1	0	.	19	5	0
CCN1CCN(c2ccc(NC(=O)c3cc(S(=O)(=O)N4CCCC4)ccc3Cl)cc2)CC1	-13	-2	14	-4	-7
CCCCn1c(O)c(/C=C/C=C/C=Nc2ccccc2)sc1=S	2	30*	31	-11	-9
COc1ccc(CNC(=O)CSc2nc3ccc(C)cc3[nH]2)cc1	-8	10	1	-3	29*
CN(C)c1nc(F)c(F)c(S(=O)(=O)c2ccccc2)c1F	0	1	5	14	9
O=C(CSc1nc(O)cc(=O)n1-c1ccccc1)c1ccc(Br)cc1	18	25*	15	5	4
O=C(O)/C=C/C(=O)N1CCN(c2cccc(Cl)c2)CC1	0	1	-3	-8	2
O=Nc1c(O)[nH]c2c(F)cccc12	5	4	-2	20	7
O=C(O)CC/C(=N\Nc1ccc(S(=O)(=O)N2CCCC2)cc1[N+](=O)[O-])c1cccs1	9	.	.	10	28*
CCNC(=S)Nc1ccc(Cc2nc3ccccc3[nH]2)cc1	8	7	4	7	-3
Cc1nn2c(-c3ccc(S(=O)(=O)N4CCN(C)CC4)o3)nnc2c2ccccc12	11	-1	9	11	8
CCOc1ccc(-n2cc(-c3ccccc3)c3c(=S)nc[nH]c32)cc1	3	28*	18	3	3
c1ccc2c(c1)ncc1cccn12	-5	7	-2	-7	1
C#CC1(O)CCC2C3CCc4cc(O)cc(C)c4C3CCC21C (configuration not stated)	-9	.	.	-1	2
COc1ccc(Cc2nnc(SCC(=O)NC3(C#N)CCCCC3)n2N)cc1	2	-3	1	11	1
CN(C(=O)COC(=O)C12CC3CC(CC(Cl)(C3)C1)C2)C1(C#N)CCCCC1	6	-4	4	5	24*
O=C(CN1C(=O)c2ccccc2S1(=O)=O)NCc1cccs1	10	-6	8	0	5
c1ccc2oc(-c3ccc(Nc4nc(N5CCOCC5)nc(N5CCOCC5)n4)cc3)nc2c1	-6	.	.	-6	1
CC(Sc1ccc(Cl)cc1)C(=O)NCc1ccc2c(c1)OCO2 (configuration not stated)	-15	1	5	6	24*
O=C(c1ccc(=O)[nH]n1)N1CCN(S(=O)(=O)c2cccc(F)c2)CC1	34*	.	13	34*	22
Cc1cc(NCCN2CCOCC2)n2nc(C)c(-c3ccc(Cl)cc3)c2n1	5	28*	21	3	1
O=C(COc1ccc(S(=O)(=O)Nc2ccccc2)cc1)NCc1cccnc1	0	29*	-10	8	-1
CC1(OC(=O)c2ccco2)C(=O)C=C2C=C(c3ccc(C#N)cc3)OC=C2C1=O (configuration not stated)	.	52*	-4	.	.
COc1ccc(-c2oc3ncnc(NCCCN4CCOCC4)c3c2-c2ccc(OC)cc2)cc1	4	7	23	3	2
SMILES	PAFAH2 inh	pPAFAH FP inh	Apaf-1 inh	PAFAH1B3 FP inh	PAFAH1B2 inh
CC(C)(Oc1ccc(Cl)cc1)C(=O)OCC(=O)NCCc1ccccc1	-1	12	10	5	3
COc1ccc(/C(C)=N/Nc2cccc(C(=O)O)c2)cc1OC	3	5	-13	-8	3
COc1ccc(-c2coc3c(C)c4oc(=O)c(CCC(=O)O)c(C)c4cc23)cc1	7	25*	17	5	4
Cc1ccsc1C(=O)OC(C)C(=O)Nc1ccc(Cl)cn1 (configuration not stated)	-2	-1	2	10	7
O=C(Nc1ccccn1)c1ccc(Cl)c(S(=O)(=O)N2CCOCC2)c1	1	5	4	-5	2
CCOC(=O)c1ccc(N2CCN(c3ccccc3F)CC2)c(NC(=O)Nc2ccccc2)c1	-36	-4	12	-43	-21
Cc1onc(-c2ccccc2)c1C(=O)NCc1ccccc1F	13	1	7	-6	1
